Experimental data published in ChEMBL document CHEMBL5705907 (BMC Rheumatol, 2018).
The source made the active and inactive calls. The rule behind the calls is not given here.

Key:
[1] = tested on: Rattus norvegicus; experiment: Antiarthritic activity in adjuvant-induced arthritis Lewis rat model assessed as improvement in synovial hypertrophy at 3 to 10 mg/kg, po administered for 10 days and measured on day 17 by microCT-scanning analysis; assay type: functional, organism-based; settings: dose 3-10 mg/kg, time 17.0 day
[2] = tested on: Rattus norvegicus; experiment: Antiarthritic activity in adjuvant-induced arthritis Lewis rat model assessed as improvement in bone erosion at 3 to 10 mg/kg, po administered for 10 days and measured on day 17 by microCT-scanning analysis; assay type: functional, organism-based; settings: dose 3-10 mg/kg, time 17.0 day
[3] = tested on: Rattus norvegicus; experiment: Antiarthritic activity in adjuvant-induced arthritis Lewis rat model assessed as reduction in paw swelling administered for 10 days and measured on day 17; assay type: functional, organism-based; settings: time 17.0 day
In short: (§1)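 In rats with adjuvant-induced arthritis, vehicle or drug was given by oral gavage BID for 10 days (Day 7–Day 17 after immunization). Paw swelling was measured by water-displacement plethysmography every other day up to Day 17. Treatment groups were compared with vehicle by Dunnett's multiple comparison test.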

[4] = tested on: Rattus norvegicus; experiment: Antiarthritic activity in adjuvant-induced arthritis Lewis rat model assessed as bone destruction by measuring reduction in bone volume at 0.1 mg/kg, po administered for 10 days and measured on day 17 by microCT-scanning analysis; assay type: functional; parameters: scale not given: the % may be the effect or the level left; settings: time 17 day
In short: (§2)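 Lewis rats with adjuvant-induced arthritis were given vehicle or drug by oral gavage twice daily for 10 days (Day 7–Day 17 post immunization). On Day 17 they were exsanguinated by cardiac puncture under isoflurane. Left rear paws were μCT-scanned, and bone volume and density were determined in a 360 μm vertical section through the tarsal region. Groups were compared with vehicle by Dunnett's test.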

[5] = tested on: Rattus norvegicus; experiment: Antiarthritic activity in adjuvant-induced arthritis Lewis rat model assessed as reduction in paw swelling at 5 to 10 mg/kg, po administered for 10 days and measured on day 17; assay type: functional; parameters: scale not given: the % may be the effect or the level left; settings: dose 5-10 mg/kg, time 17 day; in short: as §1
[6] = biological target: Cyclin-dependent kinase 11B (Homo sapiens, UniProt P21127); experiment: Inhibition of CDK11 (unknown origin) by TR-FRET assay
[7] = tested on: Rattus norvegicus; experiment: Antiarthritic activity in adjuvant-induced arthritis Lewis rat model assessed as improvement in cartilage damage at 3 to 10 mg/kg, po administered for 10 days and measured on day 17 by microCT-scanning analysis; settings: dose 3-10 mg/kg, time 17.0 day
[8] = tested on: Rattus norvegicus; experiment: Antiarthritic activity in adjuvant-induced arthritis Lewis rat model assessed as improvement in synovial hypertrophy at 3 to 10 mg/kg, po administered for 10 days and measured on day 17 by microCT-scanning analysis; settings: dose 3-10 mg/kg, time 17.0 day
[9] = tested on: Rattus norvegicus; experiment: Antiarthritic activity in adjuvant-induced arthritis Lewis rat model assessed as improvement in bone erosion at 3 to 10 mg/kg, po administered for 10 days and measured on day 17 by microCT-scanning analysis; settings: dose 3-10 mg/kg, time 17.0 day
[10] = tested on: Rattus norvegicus; experiment: Antiarthritic activity in adjuvant-induced arthritis po dosed Lewis rat model assessed as bone destruction by measuring reduction in bone volume administered for 10 days and measured on day 17 by microCT-scanning analysis; assay type: functional, organism-based; settings: dose 0.1-10 mg/kg, time 17.0 day; in short: as §2
[11] = tested on: Blood; experiment: Ex-vivo inhibition of JAK1 in human blood assessed as reduction in IL-6-induced STAT3 phosphorylation at 36 mg/kg, po measured after 12 hrs; assay type: functional, organism-based
In short: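 Blood was drawn into sodium heparin tubes at 0, 1, 6 and 12 h after an oral dose. It was stimulated with recombinant human IL-6 (400 ng/ml) for 10 min at 37°C and surface-stained for CD14/CD3 on ice. Samples were lysed/fixed, frozen at −70°C, permeabilized, and stained for pSTAT3 for flow cytometry. Percent inhibition used geometric means of induced minus baseline pSTAT relative to pre-dose.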

[12] = biological target: AMP-activated protein kinase, AMPK; experiment: Inhibition of AMPK (unknown origin) by TR-FRET assay; assay type: protein-complex assay, Homo sapiens
[13] = tested on: Rattus norvegicus; experiment: Antiarthritic activity in adjuvant-induced arthritis Lewis rat model assessed as bone destruction by measuring reduction in bone volume at 0.3 mg/kg, po administered for 10 days and measured on day 17 by microCT-scanning analysis; assay type: functional; parameters: scale not given: the % may be the effect or the level left; settings: time 17 day
In short: (§3)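 Rats dosed by oral gavage twice daily (BID) with vehicle or drug for 10 days (Day 7–Day 17 post immunization). On Day 17, rats exsanguinated by cardiac puncture under isoflurane; left rear paw scanned by μCT. Bone volume and density determined in a 360 μm vertical section encompassing the tarsal region. Each group compared with vehicle by Dunnett's multiple comparison test.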

[14] = tested on: Rattus norvegicus; experiment: Antiarthritic activity in adjuvant-induced arthritis Lewis rat model assessed as improvement in cartilage damage at 3 to 10 mg/kg, po administered for 10 days and measured on day 17 by microCT-scanning analysis; assay type: functional, organism-based; settings: dose 3-10 mg/kg, time 17.0 day
[15] = Inhibition of ABL (unknown origin) by TR-FRET assay; parameters: species or system Homo sapiens
[16] = tested on: Rattus norvegicus; experiment: Antiarthritic activity in adjuvant-induced arthritis Lewis rat model assessed as bone destruction by measuring reduction in bone volume at 3 mg/kg, po administered for 10 days and measured on day 17 by microCT-scanning analysis; assay type: functional; parameters: scale not given: the % may be the effect or the level left; settings: time 17 day; in short: as §2
[17] = tested on: Rattus norvegicus; experiment: Antiarthritic activity in adjuvant-induced arthritis Lewis rat model assessed as bone destruction by measuring reduction in bone volume at 10 mg/kg, po administered for 10 days and measured on day 17 by microCT-scanning analysis; assay type: functional; parameters: scale not given: the % may be the effect or the level left; settings: time 17 day; in short: as §3
[18] = tested on: Rattus norvegicus; experiment: Antiarthritic activity in adjuvant-induced arthritis Lewis rat model assessed as bone destruction by measuring reduction in bone volume at 1 mg/kg, po administered for 10 days and measured on day 17 by microCT-scanning analysis; assay type: functional; parameters: scale not given: the % may be the effect or the level left; settings: time 17 day; in short: as §3
[19] = tested on: Rattus norvegicus; experiment: Antiarthritic activity in adjuvant-induced arthritis Lewis rat model at 3 to 10 mg/kg, po administered for 10 days and measured on day 17 by microCT-scanning analysis; assay type: functional, organism-based; settings: dose 3-10 mg/kg, time 17.0 day; in short: as §2

Chain of Cyclin-dependent kinase 11B (P21127 whole entry): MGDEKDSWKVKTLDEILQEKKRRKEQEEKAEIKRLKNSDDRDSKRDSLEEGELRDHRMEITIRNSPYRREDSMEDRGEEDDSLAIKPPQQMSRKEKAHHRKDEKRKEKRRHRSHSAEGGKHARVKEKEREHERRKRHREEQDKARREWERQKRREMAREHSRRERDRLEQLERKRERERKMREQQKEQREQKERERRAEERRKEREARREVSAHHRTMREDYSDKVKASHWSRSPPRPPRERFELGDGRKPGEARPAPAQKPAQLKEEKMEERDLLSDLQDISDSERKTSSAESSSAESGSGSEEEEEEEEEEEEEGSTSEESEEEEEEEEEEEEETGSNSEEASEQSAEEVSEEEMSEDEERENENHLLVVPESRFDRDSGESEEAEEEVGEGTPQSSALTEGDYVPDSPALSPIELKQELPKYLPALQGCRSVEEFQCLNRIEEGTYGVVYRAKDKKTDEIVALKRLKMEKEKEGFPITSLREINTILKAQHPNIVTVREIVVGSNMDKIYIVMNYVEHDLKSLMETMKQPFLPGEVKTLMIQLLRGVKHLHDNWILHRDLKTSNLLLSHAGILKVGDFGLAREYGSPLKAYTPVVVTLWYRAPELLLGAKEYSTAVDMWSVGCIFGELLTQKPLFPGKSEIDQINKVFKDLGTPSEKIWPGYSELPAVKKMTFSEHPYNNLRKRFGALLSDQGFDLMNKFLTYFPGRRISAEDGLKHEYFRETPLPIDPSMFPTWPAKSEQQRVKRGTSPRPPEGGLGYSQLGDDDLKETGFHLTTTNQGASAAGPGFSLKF

Row | Structure (SMILES) | Activity [1] | Activity [2] | Activity [3] | Activity [4] [%] | Activity [5] [%] | IC50 [6] [µM] | Activity [7] | Activity [8] | Activity [9] | Activity [10] | inhibition [11] | IC50 [12] [µM] | Activity [13] [%] | Activity [14] | IC50 [15] [µM] | Activity [16] [%] | Activity [17] [%] | Activity [18] [%] | Activity [19]
1 | CC[C@@H]1CN(C(=O)NCC(F)(F)F)C[C@@H]1c1cnc2cnc3[nH]ccc3n12 [UPADACITINIB] | Active | Active | Active | 26 | >60 | > 10 | Active | Active | Active | Dose-Dependent Effect | Active | > 4.5 | 16 | Active | > 10 | 96 | 89 | 63 | 
2 | C[C@@H]1CCN(C(=O)CC#N)C[C@@H]1N(C)c1ncnc2[nH]ccc12 [TOFACITINIB] |  |  |  |  | >60 |  |  |  |  |  |  |  |  |  |  |  |  |  | Active
